Legend:
ANO2 = target: T1, ANO2 (Homo sapiens, UniProt Q9NQ90); assay: ANO2 whole-cell patch clamp in HEK293 cells transiently expressing ANO2; assay type: cell-based; conditions: 30 μmol/L
T1 sequence (Q9NQ90 1-998): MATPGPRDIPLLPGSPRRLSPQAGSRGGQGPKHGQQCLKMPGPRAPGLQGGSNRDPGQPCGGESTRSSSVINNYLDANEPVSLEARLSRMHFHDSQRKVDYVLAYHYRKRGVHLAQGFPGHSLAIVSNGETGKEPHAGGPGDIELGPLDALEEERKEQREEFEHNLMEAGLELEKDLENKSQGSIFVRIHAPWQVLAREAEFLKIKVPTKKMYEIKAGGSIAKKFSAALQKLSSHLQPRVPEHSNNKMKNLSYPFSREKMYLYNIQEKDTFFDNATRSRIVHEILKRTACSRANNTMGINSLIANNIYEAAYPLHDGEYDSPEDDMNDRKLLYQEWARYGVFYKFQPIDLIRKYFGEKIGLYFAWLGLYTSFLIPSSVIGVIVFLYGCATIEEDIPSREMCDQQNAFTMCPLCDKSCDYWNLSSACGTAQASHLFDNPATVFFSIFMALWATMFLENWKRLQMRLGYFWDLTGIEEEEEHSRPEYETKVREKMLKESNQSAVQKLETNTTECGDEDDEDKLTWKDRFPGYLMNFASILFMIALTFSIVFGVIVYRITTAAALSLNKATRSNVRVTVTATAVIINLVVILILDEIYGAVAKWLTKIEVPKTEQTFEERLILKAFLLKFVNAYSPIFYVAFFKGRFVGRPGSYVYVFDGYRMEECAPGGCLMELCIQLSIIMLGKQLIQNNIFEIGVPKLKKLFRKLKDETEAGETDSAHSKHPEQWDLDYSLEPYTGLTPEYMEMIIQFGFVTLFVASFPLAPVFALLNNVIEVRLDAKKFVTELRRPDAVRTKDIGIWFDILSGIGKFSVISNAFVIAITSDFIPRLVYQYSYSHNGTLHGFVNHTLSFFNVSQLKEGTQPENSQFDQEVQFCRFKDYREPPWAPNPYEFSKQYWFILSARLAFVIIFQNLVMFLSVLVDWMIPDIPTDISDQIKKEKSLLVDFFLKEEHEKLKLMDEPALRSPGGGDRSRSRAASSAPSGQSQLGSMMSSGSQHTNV
Method in brief: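 HEK293 cells transiently transfected with the ANO2 gene; whole-cell patch clamp at room temperature, pipette solution at pCa2+ 6.0. Cells held at −40 mV, stepped from […] in +20 mV increments for 500 ms, then repolarized to −80 mV for 250 ms, every 15 s. Currents recorded before and after 30 μmol/L test compound; an ANO1-selective inhibitor and a pan-inhibitor served as controls.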

[1] = Stability under different pH conditions; assay type: physicochemical; conditions: 37 °C, 100 μmol/L, mean ± SD, n = 3
Method in brief: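 Test compound diluted to 100 μmol/L in phosphate buffers at pH 1.0, 4.0, 6.8, 7.4 and 9.0 and held in a 37 °C water bath. HPLC−UV peak area measured at 0, 2 and 5 h; residual expressed relative to the 0 h peak area.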

CHO cells = assay: SRB proliferative cytotoxicity in CHO cells; assay type: cell-based, Chinese Hamster; conditions: 1 and 3 μmol/L, 72 h
Method in brief: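 CHO cells in DMEM with 10% FBS, seeded overnight, then exposed to test compound or DMSO vehicle for 72 h. Cells fixed with 10% TCA for 1 h at 4 °C and stained with 0.4% SRB in 1% acetic acid for 15 min in the dark. Washed with acetic acid, dye dissolved in 10 mmol/L Tris-base, absorbance read at 540 nm. n = 3, mean ± SEM, t-test vs DMSO control.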

SD rats [2] = assay: Formalin test on rat; assay type: in vivo
Method in brief: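 30 min later, 50 μL 5% formalin injected into the left paw; controls received saline. Foot lifts counted over phase 1 (0–10 min) and phase 2 (10–60 min). Mean ± SD; ANOVA vs vehicle.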

[3] = tested on: intracellular Ca^2+ concentration; assay: Intracellular Ca^2+ fluorescence; assay type: cell-based; conditions: 30 μmol/L compound, 200 μmol/L ATP, Cal520, control 2.3 folds
ANO1 [4] = target: T2, ANO1 (Homo sapiens, UniProt Q5XXA6, DEL476-501); assay: YFP fluorescence quenching assay in ANO1-overexpressing FRT cell line; assay type: cell-based
T2 sequence (Q5XXA6 with tags, fused parts or gaps isoform Q5XXA6-5 DEL539-564): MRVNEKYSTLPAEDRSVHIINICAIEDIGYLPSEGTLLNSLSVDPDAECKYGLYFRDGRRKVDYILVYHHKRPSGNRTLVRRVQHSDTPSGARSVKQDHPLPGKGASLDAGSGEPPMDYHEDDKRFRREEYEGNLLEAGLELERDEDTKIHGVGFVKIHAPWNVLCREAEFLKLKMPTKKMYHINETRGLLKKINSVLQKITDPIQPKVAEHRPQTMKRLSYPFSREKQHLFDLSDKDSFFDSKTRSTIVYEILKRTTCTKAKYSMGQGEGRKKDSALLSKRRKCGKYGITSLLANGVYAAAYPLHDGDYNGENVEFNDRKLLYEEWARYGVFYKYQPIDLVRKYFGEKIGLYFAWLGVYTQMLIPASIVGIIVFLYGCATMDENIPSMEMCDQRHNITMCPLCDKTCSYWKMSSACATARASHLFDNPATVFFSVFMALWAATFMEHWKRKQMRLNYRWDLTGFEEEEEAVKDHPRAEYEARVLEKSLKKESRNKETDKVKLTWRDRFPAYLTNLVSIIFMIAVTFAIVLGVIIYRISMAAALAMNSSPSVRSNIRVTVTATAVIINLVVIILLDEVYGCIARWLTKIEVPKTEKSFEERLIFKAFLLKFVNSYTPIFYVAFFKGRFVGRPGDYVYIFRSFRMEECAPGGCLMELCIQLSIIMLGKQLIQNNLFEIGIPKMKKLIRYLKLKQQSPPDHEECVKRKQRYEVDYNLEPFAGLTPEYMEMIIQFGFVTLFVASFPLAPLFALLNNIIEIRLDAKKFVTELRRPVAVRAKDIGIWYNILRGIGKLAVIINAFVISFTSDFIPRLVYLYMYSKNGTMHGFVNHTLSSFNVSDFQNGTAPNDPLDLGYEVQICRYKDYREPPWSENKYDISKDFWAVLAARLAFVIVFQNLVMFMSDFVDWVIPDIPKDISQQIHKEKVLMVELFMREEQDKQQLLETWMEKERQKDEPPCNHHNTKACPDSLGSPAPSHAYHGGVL

MDCK cells = MDCK cells permeability; assay type: in vitro ADME, canine; conditions: oral bioavailability prediction from MDCK permeability
Method in brief: (§1)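 Transwell with a resistance-stable MDCK monolayer; compound added to the upper chamber, HBSS in the lower chamber. Incubated 120 min at 37 °C, 5% CO2. Lower-chamber concentration measured by LC−MS. Papp derived from amount transported per time, membrane area and initial upper-chamber concentration. Mean ± SD, n = 3.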

MDCK cells permeability = assay type: in vitro ADME, canine; conditions: dog, MDCK
Method in brief: as §1

C57BL/6 male mice = assay: Acute toxicity in mice, i.g.; assay type: in vivo
Method in brief: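 Male C57BL/6 mice, 6–8 weeks, 18–22 g, 7 per group, received a single intragastric dose of 1000 mg/kg. Vehicle was 5% DMSO + 10% […] + 85% saline (v/v), adjusted to pH 8.0 with NaOH. Survival was monitored daily for 3 days.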

SD rats [5] = assay: Chronic constriction injury model; assay type: in vivo; conditions: 40 mg/kg i.g., rat CCI, Electronic Von Frey, vehicle 11.5
ANO1 [6] = target: T2, ANO1; assay: ANO1 whole-cell patch clamp in ANO1-overexpressing FRT cells; assay type: cell-based; conditions: 30 μmol/L, ANO1 activated by 1 μmol/L intracellular Ca^2+

## O=C(O)c1c(-c2ccc(Cl)cc2)csc1NC(=O)c1cccc2ccccc12 [Compound 42, 2-(1-Naphthamido)-4-(4-chlorophenyl) thiophene-3-carboxylic acid]
ANO2; HEK293 cells expressing ANO2
  effect on ANO2 induced CaCC current: little effect
ANO2; compared with Ani9 and CaCCinh-A01
  ANO1/ANO2 selectivity: slightly weaker than that of Ani9 but much higher than that of CaCCinh-A01
[1]; pH 1.0, 5 h
  5 h residual compound under different pH (%) pH 1.0: 99.0 ± 4.6%
[1]; pH 4.0, 5 h
  5 h residual compound under different pH (%) pH 4.0: 99.4 ± 4.4%
[1]; pH 6.8, 5 h
  5 h residual compound under different pH (%) pH 6.8: 99.2 ± 4.9%
[1]; pH 7.4, 5 h
  5 h residual compound under different pH (%) pH 7.4: 99.4 ± 3.5%
[1]; pH 9.0, 5 h
  5 h residual compound under different pH (%) pH 9.0: 99.5 ± 0.9%
CHO cells
  effect on CHO cell proliferation: weak effect
SD rats [2]; 80 mg/kg i.g., phase 2
  analgesic effect in phase 2 compared with vehicle: significant analgesic effect
SD rats [2]; 80 mg/kg i.g., phase 2, vehicle 121 foot lifts
  number of foot lifts, phase 2: 70 foot lifts
SD rats [2]; i.g., compared with the vehicle group, phase 1
  effect on number of foot lifts, phase 1: not phase 1
[3]
  maximum relative fluorescence units (RFU) vs initial value (Ca^2+ influx): 1.9 folds
ANO1 [4]
  IC50: 790 nM
MDCK cells
  F prediction (%): >70%
MDCK cells permeability
  Papp at 120 min: 13.8 ×10⁻⁶ cm/s
C57BL/6 male mice; 1000 mg/kg i.g., 72 h, C57BL/6 male mice
  survival and acute toxic response: All mice survived and no intense acute toxic response
C57BL/6 male mice; i.g. administration, mice
  safe dose: ≤ 1000 mg/kg
SD rats [5]
  PTI, pain threshold rate change (%) of 1 h compared to 0 h: 45.2%
ANO1 [6]
  CaCC current: significantly suppressed the CaCC current
